From PubChem
GSTO1 counter – inhibitors of recombinant GSTO1, primary screen, counter-screen for RBBP9 inhibitor project, biochemical, fluorescence polarization. activity-based probe fluorescence polarization. inhibition, % at 5.96 µM. AID 1974, 2009. Glutathione S-transferase omega-1 (Homo sapiens), P78417. 1.1% of 300,000 active;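 active = inhibition above the campaign mean inhibition plus 3 SD, cut at about 35% in these data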
Target sequence (P78417 whole entry, looked up): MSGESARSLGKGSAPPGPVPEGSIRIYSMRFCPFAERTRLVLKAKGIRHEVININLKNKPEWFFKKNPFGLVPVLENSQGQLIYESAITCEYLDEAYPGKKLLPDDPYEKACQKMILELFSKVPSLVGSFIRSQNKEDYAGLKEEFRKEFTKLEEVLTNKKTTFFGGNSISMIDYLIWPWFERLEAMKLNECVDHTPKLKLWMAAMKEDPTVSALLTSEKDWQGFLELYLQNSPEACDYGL
TCR-CD3 inh – inhibitors of human TCR-CD3 interaction, primary screen, biochemical, fluorescence, TAMRA-labeled TCR probe; T-cell receptor (TCR); inhibition, % at 9.4 µM; 0.37% of 360,000 active; AID 651800, 2012; in the data active = inhibition above about 19%;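 note: recombinant mutant TCR 2C K166C tagged with TAMRA read by polarization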
PAD4 inh – human PAD4 inhibitors, primary screen, biochemical, fluorescence polarization, 1536-well format. Protein-arginine deiminase type-4 (Homo sapiens), Q9UM07. recombinant PAD4, RCA probe fluorescence polarization. inhibition, % at 6.36 µM. 0.41% of 330,000 active. AID 485272, 2010;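 active = percent inhibition above a cutoff equal to the mean of all tested compounds plus 3 SD, cut at about 15% in these data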
SIAE primary – human SIAE inhibitors, primary screen, biochemical, fluorescence polarization, FP-Rh probe, 1536-well HTS; Sialate O-acetylesterase (Homo sapiens), Q9HAT2; SIAE FP-Rh probe binding; inhibition, % at 9.66 µM; 0.69% of 370,000 active; AID 1053197, 2014;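 active = inhibition above a cutoff: mean of compounds within the control limits plus 3 SD of those, cut at about 17% in these data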
TDP2 inh – human TDP2 enzyme inhibitors, primary screen, biochemical, epi absorbance, recombinant enzyme; 0.34% of 370,000 active; inhibition, % at 12.8 µM; T5PNP hydrolysis, p-nitrophenol absorbance 415 nm;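 active = inhibition above the mean of all tested compounds plus 3 SD, set per campaign, cut at about 25% in these data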
Target sequence (O95551 whole entry, looked up): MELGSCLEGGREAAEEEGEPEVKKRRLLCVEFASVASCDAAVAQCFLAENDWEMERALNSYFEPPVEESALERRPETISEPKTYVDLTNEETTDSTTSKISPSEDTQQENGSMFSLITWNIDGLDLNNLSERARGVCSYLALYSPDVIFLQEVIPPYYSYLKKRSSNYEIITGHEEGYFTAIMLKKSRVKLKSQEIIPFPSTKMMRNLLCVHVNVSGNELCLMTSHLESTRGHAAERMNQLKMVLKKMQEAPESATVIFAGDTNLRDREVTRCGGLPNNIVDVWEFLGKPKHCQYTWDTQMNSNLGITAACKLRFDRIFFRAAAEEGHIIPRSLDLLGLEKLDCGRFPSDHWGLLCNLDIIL
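System – recombinant human TDP2 · Quantity – TDP2 enzyme at 120 nM final · Doses – single concentration, 12.8 µM nominal, with 1% DMSO · Incubation – 2 h at 37 °C · Measured by – epi absorbance of p-nitrophenol freed from T5PNP by hydrolysis · Read-out – % inhibition relative to enzyme-containing and enzyme-free wells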
Apaf-1 inh – inhibitors of human Apaf-1 apoptosome, primary screen, biochemical, DEVD-Rh110 fluorescence, uHTS. Apoptotic protease-activating factor 1 (Homo sapiens), O14727. reconstituted apoptosome caspase-3 activity. inhibition, % at 20 µM. 0.71% of 330,000 active; active = inhibition of at least 40% at 20 µM
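Material: biochemical Apaf-1 apoptosome reconstitution. Medium: Hepes buffer, pH 7.5. Also added: cytochrome c activation, bis-DEVD rhodamine 110 substrate. Timing: 30 min compound preincubation, 50 min activation, room temperature. Measured by: rhodamine 110 fluorescence at Ex 480/Em 540 nm.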
SIAE confirm – human SIAE inhibitors, retest, confirmation, biochemical, fluorescence polarization, FP-Rh probe, triplicate | shares compounds with SIAE primary | SIAE FP-Rh activity-based probe | inhibition, % at 9.66 µM | 13% of 2,300 active | AID 1117263, 2014;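 active = mean inhibition of the replicates above the hit cutoff set in the primary screen, cut at about 17% in these data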;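 note: inhibitors lower polarization as more probe stays unbound to SIAE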
Numbers stand for hits. This is a sample that favours compounds with a hit; in the whole collection about 2.4% have one here.

Cc1ccc(S(=O)(=O)Oc2ccccc2/C=N/N=C(N)N)cc1 was read as GSTO1 counter inactive, TCR-CD3 inh inactive, PAD4 inh inactive, SIAE primary 21, TDP2 inh inactive, Apaf-1 inh inactive and SIAE confirm inactive.
For CCOc1cc(-c2nc(-c3ccccc3)c(-c3cc([N+](=O)[O-])ccc3C)[nH]2)ccc1O the results were GSTO1 counter inactive, TCR-CD3 inh inactive, PAD4 inh inactive, SIAE primary 24.4, TDP2 inh inactive, Apaf-1 inh inactive and SIAE confirm inactive.
Screening O=C(CN1C(=O)NC2(CCCC2)C1=O)Nc1ccccc1C(F)(F)F returned GSTO1 counter inactive, TCR-CD3 inh inactive, PAD4 inh inactive, SIAE primary inactive, TDP2 inh inactive and Apaf-1 inh inactive.
For NC(Cc1ccc(C(F)(F)F)cc1)c1csc(NC(=O)Nc2ccccc2Cc2ccccc2)n1 (stereo not given) the results were TCR-CD3 inh inactive, SIAE primary 17.1, TDP2 inh inactive and SIAE confirm 22.7.
CS(=O)(=O)N(CC(=O)N1CCN(Cc2ccccc2)CC1)c1ccccc1Br was read as GSTO1 counter inactive, TCR-CD3 inh inactive, PAD4 inh inactive, SIAE primary 19, TDP2 inh inactive, Apaf-1 inh inactive and SIAE confirm inactive.
Screening Cc1c(C(=O)N(Cc2cccc(Br)c2)C2CCS(=O)(=O)C2)oc2ccc(F)cc12 (stereo not given) returned GSTO1 counter inactive, TCR-CD3 inh inactive, PAD4 inh inactive, SIAE primary inactive, TDP2 inh inactive and Apaf-1 inh inactive.
CCc1ccc(-c2csc3[n+]2CCN3C(C)=O)cc1 was read as GSTO1 counter inactive, TCR-CD3 inh inactive, PAD4 inh inactive, SIAE primary inactive, TDP2 inh inactive and Apaf-1 inh inactive.
C[C@H]1CN(Cc2ccccc2)C(=O)[C@@H]1CC(=O)Nc1ccccc1 was read as TCR-CD3 inh inactive, SIAE primary inactive and TDP2 inh inactive.
Screening O=C(Nc1nc(-c2ccco2)c(-c2ccco2)s1)C1CCC1 returned GSTO1 counter inactive, TCR-CD3 inh inactive, PAD4 inh inactive, SIAE primary inactive, TDP2 inh inactive and Apaf-1 inh inactive.
Screening CCOC(=O)c1cc(C)sc1NC(=O)CSc1nccn1C returned GSTO1 counter inactive, TCR-CD3 inh inactive, PAD4 inh inactive, SIAE primary inactive, TDP2 inh inactive and Apaf-1 inh inactive.
Screening CC(C)NC(=O)C1CCN(C2CCN(C(=O)c3cc4c(s3)CCCCC4)CC2)CC1 returned GSTO1 counter inactive, TCR-CD3 inh inactive, PAD4 inh inactive, SIAE primary inactive, TDP2 inh inactive and Apaf-1 inh inactive.
For COc1cc(-c2csc(C)n2)ccc1O the results were GSTO1 counter inactive, TCR-CD3 inh inactive, PAD4 inh inactive, SIAE primary inactive, TDP2 inh inactive and Apaf-1 inh inactive.
CC(C)CC(=O)NC(=S)NNC(=O)c1ccc([N+](=O)[O-])cc1 was read as GSTO1 counter inactive, TCR-CD3 inh inactive, PAD4 inh inactive, SIAE primary 30.8, TDP2 inh inactive, Apaf-1 inh inactive and SIAE confirm inactive.
For CC1=C(C(=O)Nc2ccc(C)cc2)C(c2ccco2)NC(=O)N1 (stereo not given) the results were GSTO1 counter inactive, TCR-CD3 inh inactive, PAD4 inh inactive, SIAE primary 23, TDP2 inh inactive, Apaf-1 inh inactive and SIAE confirm inactive.
COc1ccc(C)cc1N(C(=O)c1ccccc1)c1nc2ccccc2s1 was read as GSTO1 counter inactive, TCR-CD3 inh inactive, PAD4 inh inactive, SIAE primary inactive, TDP2 inh inactive and Apaf-1 inh inactive.
`Cn1c(=O)c2c(nc(Oc3ccccc3Br)n2C)n(C)c1=O` gave TCR-CD3 inh inactive, SIAE primary inactive and TDP2 inh inactive.
Screening COc1cccc(CN2CCNC(=O)C2CC(=O)NCc2cn3ccccc3n2)c1OC (stereo not given) returned GSTO1 counter inactive, TCR-CD3 inh inactive, PAD4 inh inactive, SIAE primary 22, TDP2 inh inactive, Apaf-1 inh inactive and SIAE confirm inactive.
CCOC(=O)c1c(C)[nH]c(C2=NNC(=Nc3ccc(OCC)cc3)SC2)c1C was read as GSTO1 counter inactive, TCR-CD3 inh inactive, PAD4 inh inactive, SIAE primary 28.0, TDP2 inh inactive and SIAE confirm inactive.
For Clc1ccc(SCc2csc(N3CCOCC3)n2)cc1 the results were GSTO1 counter inactive, TCR-CD3 inh inactive, PAD4 inh inactive, SIAE primary 18.0, TDP2 inh inactive, Apaf-1 inh inactive and SIAE confirm inactive.
COc1ccc(N2CCN(C(=O)c3cccc(S(=O)(=O)N4CCc5ccccc54)c3)CC2)cc1 was read as TCR-CD3 inh inactive, PAD4 inh inactive, SIAE primary 90, TDP2 inh inactive, Apaf-1 inh inactive and SIAE confirm inactive.
`Cc1ccc(C)c(NC(=O)C2(C)CCN2C(C)C)c1` (stereo not given) gave TCR-CD3 inh inactive, SIAE primary inactive and TDP2 inh inactive.
C/C(=N\NC(=O)c1nnn(-c2nonc2N)c1CN(C)c1ccccc1)c1cccs1 was read as GSTO1 counter inactive, TCR-CD3 inh inactive, PAD4 inh inactive, SIAE primary inactive, TDP2 inh inactive and Apaf-1 inh inactive.
`O=C(CSc1nc2ccccc2c(=O)n1-c1ccccc1)NCc1ccco1` gave GSTO1 counter inactive, TCR-CD3 inh inactive, PAD4 inh inactive, SIAE primary inactive, TDP2 inh inactive and Apaf-1 inh inactive.
Cn1cccc1Cc1nnc(SCC(=O)Nc2ccc3c(c2)OCCO3)n1-c1ccc(F)cc1 was read as GSTO1 counter inactive, TCR-CD3 inh inactive, PAD4 inh inactive, SIAE primary 19.7, TDP2 inh inactive, Apaf-1 inh inactive and SIAE confirm inactive.
Screening CCN(C(=O)C1CCCN(c2ncnc3c2nc2n3CCCCC2)C1)c1cccc(Cl)c1 (stereo not given) returned GSTO1 counter inactive, TCR-CD3 inh inactive, PAD4 inh inactive, SIAE primary inactive, TDP2 inh inactive and Apaf-1 inh inactive.
For CN(C)c1cccc2c1c(NC(=O)Nc1ccc(F)cc1F)nn2C the results were GSTO1 counter inactive, TCR-CD3 inh inactive, PAD4 inh inactive, SIAE primary inactive, TDP2 inh inactive and Apaf-1 inh inactive.
For COc1ccc(-n2ccnc(SCC(=O)NC3CCCC3)c2=O)cc1 the results were GSTO1 counter inactive, TCR-CD3 inh inactive, PAD4 inh inactive, SIAE primary inactive, TDP2 inh inactive and Apaf-1 inh inactive.
